Reference: ChEMBL document CHEMBL2146427, “Protective effects of hyperoside against carbon tetrachloride-induced liver damage in mice” (2011)
Calls of active or inactive are those of the source. The rule behind the calls is not given here.

Key:
Mus musculus [1] = test: Hepatoprotective activity against CCL4-induced liver damage in ICR mouse assessed as augmentation of CCL-induced HO-1 mRNA expression at 100 mg/kg, ip dosed 30 mins before and 2 hrs post CCL4 challenge and measured 24 hrs post CCL4 challenge by RT-PCR; assay type: functional, organism-based; parameters: dose 100 mg/kg
Summary of the method: (§1)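 Liver total RNA (Chomczynski–Sacchi), oligo(dT) primed reverse transcription, then PCR with 10 μM primers. Cycling was 94/56/72 °C, 30 s each, for 35 cycles (COX-2) or 30 cycles (HO-1), and 94/60/72 °C for 35 cycles (iNOS), with β-actin at 25 cycles. Products were run on 1.5% agarose and stained with ethidium bromide. Male ICR mice, 10 per group, fasted 16 h.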

Mus musculus [2] = test: Hepatoprotective activity against CCL4-induced liver damage in ICR mouse assessed as reduction in portal inflammation at 100 mg/kg, ip dosed 30 mins before and 2 hrs post CCL4 challenge and measured 24 hrs post CCL4 challenge by hematoxylin-eosin staining based method; assay type: functional, organism-based; parameters: dose 100 mg/kg
Summary of the method: (§2)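 Left liver lobe fixed in 10% neutral-buffered formalin, paraffin-embedded, cut at 5 μm and stained with H&E. Scored blind for portal inflammation, hepatocellular necrosis and inflammatory infiltration across 100 random nonconsecutive fields. Male ICR mice; CCl4 20 μL/kg ip in olive oil; tissue taken at 24 h.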

Mus musculus [3] = test: Hepatoprotective activity against CCL4-induced liver damage in ICR mouse assessed as serum ALT level at 200 mg/kg, ip dosed 30 mins before and 2 hrs post CCL4 challenge and measured 24 hrs post CCL4 challenge (reference value: 10229 +/- 918 U/L); assay type: functional; conditions: route intraperitoneal
Mus musculus [4] = test: Hepatoprotective activity against CCL4-induced liver damage in ICR mouse assessed as augmentation of CCL-induced HO-1 protein expression at 100 mg/kg, ip dosed 30 mins before and 2 hrs post CCL4 challenge and measured 24 hrs post CCL4 challenge by Western blot; assay type: functional, organism-based; parameters: dose 100 mg/kg
Mus musculus [5] = test: (§3) Hepatoprotective activity against CCL4-induced liver damage in ICR mouse assessed as […] level per mg protein at 200 mg/kg, ip dosed 30 mins before and 2 hrs post CCL4 challenge and measured 24 hrs post CCL4 challenge by TBARS detection based spectrophotometry (reference value: 3.2 +/- 0.5 nmol/mg protein); assay type: functional; conditions: route intraperitoneal
Mus musculus [6] = test: Hepatoprotective activity against CCL4-induced liver damage in ICR mouse assessed as liver MDA level per mg protein at 50 mg/kg, ip dosed 30 mins before and 2 hrs post CCL4 challenge and measured 24 hrs post CCL4 challenge by TBARS detection based spectrophotometry (reference value: 3.2 +/- 0.5 nmol/mg protein); conditions: route intraperitoneal
Mus musculus [7] = test: Hepatoprotective activity against CCL4-induced liver damage in ICR mouse assessed as reduction in CCL-induced iNOS protein expression at 100 mg/kg, ip dosed 30 mins before and 2 hrs post CCL4 challenge and measured 24 hrs post CCL4 challenge by Western blot; assay type: functional, organism-based; parameters: dose 100 mg/kg
Mus musculus [8] = test: Hepatoprotective activity against CCL4-induced liver damage in ICR mouse assessed as serum AST level at 100 mg/kg, ip dosed 30 mins before and 2 hrs post CCL4 challenge and measured 24 hrs post CCL4 challenge (reference value: 7518 +/- 426 U/L); assay type: functional; conditions: route intraperitoneal
Mus musculus [9] = test: Hepatoprotective activity against CCL4-induced liver damage in ICR mouse assessed as serum ALT level at 100 mg/kg, ip dosed 30 mins before and 2 hrs post CCL4 challenge and measured 24 hrs post CCL4 challenge (reference value: 10229 +/- 918 U/L); assay type: functional; conditions: route intraperitoneal
Mus musculus [10] = test: Hepatoprotective activity against CCL4-induced liver damage in ICR mouse assessed as reduction in CCL-induced iNOS mRNA expression at 100 mg/kg, ip dosed 30 mins before and 2 hrs post CCL4 challenge and measured 24 hrs post CCL4 challenge by RT-PCR; assay type: functional, organism-based; parameters: dose 100 mg/kg; summary of the method: as §1
Mus musculus [11] = test: Hepatoprotective activity against CCL4-induced liver damage in ICR mouse assessed as serum ALT level at 50 mg/kg, ip dosed 30 mins before and 2 hrs post CCL4 challenge and measured 24 hrs post CCL4 challenge (reference value: 10229 +/- 918 U/L); assay type: functional; conditions: route intraperitoneal
Mus musculus [12] = test: Hepatoprotective activity against CCL4-induced liver damage in ICR mouse assessed as […] level per gram of liver at 50 mg/kg, ip dosed 30 mins before and 2 hrs post CCL4 challenge and measured 24 hrs post CCL4 challenge (reference value: 4.8 +/- 0.3 umol/g liver); assay type: functional; conditions: route intraperitoneal
Mus musculus [13] = test: Hepatoprotective activity against CCL4-induced liver damage in ICR mouse assessed as increase in CCL-induced nuclear Nrf2 protein level at 100 mg/kg, ip dosed 30 mins before and 2 hrs post CCL4 challenge and measured 24 hrs post CCL4 challenge by Western blot; assay type: functional, organism-based; parameters: dose 100 mg/kg
Summary of the method: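 Nuclear proteins were extracted from fresh liver with NE-PER, and 15 μg per lane was immunoblotted: nitrocellulose, 1 h milk block, primary antibody overnight at 4 °C, ECL, densitometry. Male ICR mice (25–30 g), 10 per group, fasted 16 h; CCl4 20 μL/kg ip in olive oil; sampled 24 h later.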

Mus musculus [14] = test: Hepatoprotective activity against CCL4-induced liver damage in ICR mouse assessed as reduction in Kupffer cell hyperplasia at 100 mg/kg, ip dosed 30 mins before and 2 hrs post CCL4 challenge and measured 24 hrs post CCL4 challenge by hematoxylin-eosin staining based method; assay type: functional, organism-based; parameters: dose 100 mg/kg; summary of the method: as §2
Mus musculus [15] = test: Hepatoprotective activity against CCL4-induced liver damage in ICR mouse assessed as […] level per gram of liver at 200 mg/kg, ip dosed 30 mins before and 2 hrs post CCL4 challenge and measured 24 hrs post CCL4 challenge (reference value: 4.8 +/- 0.3 umol/g liver); assay type: functional; conditions: route intraperitoneal
Mus musculus [16] = test: Hepatoprotective activity against CCL4-induced liver damage in ICR mouse assessed as serum AST level at 50 mg/kg, ip dosed 30 mins before and 2 hrs post CCL4 challenge and measured 24 hrs post CCL4 challenge (reference value: 7518 +/- 426 U/L); assay type: functional; conditions: route intraperitoneal
Mus musculus [17] = test: Hepatoprotective activity against CCL4-induced liver damage in ICR mouse assessed as […] level per gram of liver at 100 mg/kg, ip dosed 30 mins before and 2 hrs post CCL4 challenge and measured 24 hrs post CCL4 challenge (reference value: 4.8 +/- 0.3 umol/g liver); assay type: functional; conditions: route intraperitoneal
Mus musculus [18] = test: Hepatoprotective activity against CCL4-induced liver damage in ICR mouse assessed as reduction in CCL-induced COX2 mRNA expression at 100 mg/kg, ip dosed 30 mins before and 2 hrs post CCL4 challenge and measured 24 hrs post CCL4 challenge by RT-PCR; assay type: functional, organism-based; parameters: dose 100 mg/kg; summary of the method: as §1
Mus musculus [19] = test: as §3, with “100” for “200”; assay type: functional; conditions: route intraperitoneal
Mus musculus [20] = test: Hepatoprotective activity against CCL4-induced liver damage in ICR mouse assessed as reduction in CCL-induced COX2 protein expression at 100 mg/kg, ip dosed 30 mins before and 2 hrs post CCL4 challenge and measured 24 hrs post CCL4 challenge by Western blot; assay type: functional, organism-based; parameters: dose 100 mg/kg
Mus musculus [21] = test: Hepatoprotective activity against CCL4-induced liver damage in ICR mouse assessed as serum AST level at 200 mg/kg, ip dosed 30 mins before and 2 hrs post CCL4 challenge and measured 24 hrs post CCL4 challenge (reference value: 7518 +/- 426 U/L); assay type: functional; conditions: route intraperitoneal
Mus musculus [22] = test: Hepatoprotective activity against CCL4-induced liver damage in ICR mouse assessed as reduction in CCL-induced TNFalpha production at 100 mg/kg, ip dosed 30 mins before and 2 hrs post CCL4 challenge and measured 24 hrs post CCL4 challenge by ELISA; assay type: functional, organism-based; parameters: dose 100 mg/kg
Summary of the method: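 Serum TNF-α measured by commercial ELISA on abdominal aortic blood drawn 24 h after ip CCl4 (20 μL/kg in olive oil). Male ICR mice, 10 per group, fasted 16 h; saline vehicle ip; mean ± SEM.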

Mus musculus [23] = test: Hepatoprotective activity against CCL4-induced liver damage in ICR mouse assessed as reduction in centrizonal necrosis at 100 mg/kg, ip dosed 30 mins before and 2 hrs post CCL4 challenge and measured 24 hrs post CCL4 challenge by hematoxylin-eosin staining based method; assay type: functional, organism-based; parameters: dose 100 mg/kg; summary of the method: as §2

SMILES: O=c1c(O[C@@H]2O[C@H](CO)[C@H](O)[C@H](O)[C@H]2O)c(-c2ccc(O)c(O)c2)oc2cc(O)cc(O)c12 [HYPEROSIDE]
- Activity (Mus musculus [1]): Active
- Activity (Mus musculus [2]): Active
- Activity (Mus musculus [3]): 7055 U/L
- Activity (Mus musculus [4]): Active
- Activity (Mus musculus [5]): 1.4 nmol
- Activity (Mus musculus [6]): 2.4 nmol
- Activity (Mus musculus [7]): Active
- Activity (Mus musculus [8]): 5488 U/L
- Activity (Mus musculus [9]): 7134 U/L
- Activity (Mus musculus [10]): Active
- Activity (Mus musculus [11]): 10740 U/L
- Activity (Mus musculus [12]): 6.1 µmol
- Activity (Mus musculus [13]): Active
- Activity (Mus musculus [14]): Active
- Activity (Mus musculus [15]): 6 µmol
- Activity (Mus musculus [16]): 6820 U/L
- Activity (Mus musculus [17]): 5.2 µmol
- Activity (Mus musculus [18]): Active
- Activity (Mus musculus [19]): 1.5 nmol
- Activity (Mus musculus [20]): Active
- Activity (Mus musculus [21]): 5382 U/L
- Activity (Mus musculus [22]): Active
- Activity (Mus musculus [23]): Active
